Active and inactive are the calls of the source. The rule behind the calls is not given here.
Experiments:
Oryctolagus cuniculus [1] = species: Oryctolagus cuniculus; test: Activation of troponin in rabbit fast skeletal muscle fibers assessed as increase in calcium stimulated activity by measuring compound concentration that produces 40% increase in myofibril ATPase activity at 25% of calcium concentration needed for maximal response by pyruvate kinase/lactate dehydrogenase-coupled based assay
Outline: (§1)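 Myofibril ATPase rate (used as a surrogate for force), with fast-skeletal myofibrils from rabbit muscle. For cardiac and slow-skeletal activity, mixed sarcomeres combine myosin and thin-filament preparations from fast, slow or cardiac muscle. AC40 is the concentration giving a 40% increase in ATPase activity at 25% of the calcium level needed for a maximal response in control preparations. Duplicate experiments.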

Oryctolagus cuniculus [2] = species: Oryctolagus cuniculus; test: Activation of troponin in rabbit fast skeletal muscle fibers assessed as increase in calcium stimulated activity by measuring compound concentration that produces 30% increase in tension at 25% of calcium concentration needed for maximal response by […]
Outline: (§2)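 Skinned-fiber tension assay on a mounted fiber, measuring the force–calcium relationship. Fast fibers are rabbit psoas; slow fibers are primarily slow rabbit semimembranosus. DF30 is the concentration giving a 30% increase in tension at 25% of the calcium level needed for a maximal response in control preparations.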

[3] = Extraction ratio in rat liver microsomes measured up to 90 mins by HPLC/MS/MS analysis; type: ADME, microsome; details: read-out: ERH
[4] = Extraction ratio in human liver microsomes measured up to 90 mins by HPLC/MS/MS analysis; type: ADME, microsome; details: read-out: ERH
[5] = (§3) Volume of distribution at steady state in Sprague-Dawley rat at 1 mg/kg, po or 1 mg/kg iv via bolus by HPLC method; type: ADME, organism-based; details: Sprague-Dawley, in vivo, read-out: Vdss
Outline: (§4)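 Pharmacokinetics at a dose of 1 mg/kg, comparing oral and intravenous administration to derive bioavailability, clearance and steady-state volume of distribution. In rats, compounds were dosed as crystalline suspensions.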

Rattus norvegicus [6] = test: Oral bioavailability in Sprague-Dawley rat at 1 mg/kg by HPLC method; type: ADME, organism-based; details: in vivo; outline: as §4
[7] = Fraction unbound in rat plasma at 5 uM after 6 hrs by equilibrium dialysis based HPLC method; type: ADME, cell-free
[8] = Fraction unbound in human plasma at 5 uM after 6 hrs by equilibrium dialysis based HPLC method; type: ADME, cell-free
Rattus norvegicus [9] = test: Increase in muscle force in rat extensor digitorum longus muscle dosed systemically measured every two mins by in situ live fiber activity assay; type: functional, organism-based
[10] = Extraction ratio in dog liver microsomes measured up to 90 mins by HPLC/MS/MS analysis; type: ADME, Canis lupus familiaris, microsome; details: read-out: ERH
[11] = Extraction ratio in mouse liver microsomes measured up to 90 mins by HPLC/MS/MS analysis; type: ADME, microsome; details: read-out: ERH
Canis familiaris = test: Volume of distribution at steady state in Beagle dog at 1 mg/kg, po or 1 mg/kg iv via bolus by HPLC method; type: ADME, organism-based, Canis lupus familiaris; details: in vivo; outline: as §4
Mus musculus = test: Volume of distribution at steady state in mouse at 1 mg/kg, po or 1 mg/kg iv via bolus by HPLC method; type: ADME, organism-based; details: in vivo; outline: as §4
[12] = Oral bioavailability in Beagle dog at 1 mg/kg by HPLC method; type: ADME, organism-based, Canis lupus familiaris; details: in vivo; outline: as §4
[13] = Oral bioavailability in mouse at 1 mg/kg by HPLC method; type: ADME, organism-based; details: in vivo; outline: as §4
[14] = Apparent permeability of the compound in human Caco2 cells; type: ADME, cell-based; details: caco-2
Cytochrome P450 1A2 [15] = target: T1, Cytochrome P450 1A2 (Homo sapiens, UniProt P05177); test: Inhibition of CYP1A2 in human liver microsomes using phenacetin as substrate in presence of NADP; type: ADME
T1 sequence (P05177 whole entry): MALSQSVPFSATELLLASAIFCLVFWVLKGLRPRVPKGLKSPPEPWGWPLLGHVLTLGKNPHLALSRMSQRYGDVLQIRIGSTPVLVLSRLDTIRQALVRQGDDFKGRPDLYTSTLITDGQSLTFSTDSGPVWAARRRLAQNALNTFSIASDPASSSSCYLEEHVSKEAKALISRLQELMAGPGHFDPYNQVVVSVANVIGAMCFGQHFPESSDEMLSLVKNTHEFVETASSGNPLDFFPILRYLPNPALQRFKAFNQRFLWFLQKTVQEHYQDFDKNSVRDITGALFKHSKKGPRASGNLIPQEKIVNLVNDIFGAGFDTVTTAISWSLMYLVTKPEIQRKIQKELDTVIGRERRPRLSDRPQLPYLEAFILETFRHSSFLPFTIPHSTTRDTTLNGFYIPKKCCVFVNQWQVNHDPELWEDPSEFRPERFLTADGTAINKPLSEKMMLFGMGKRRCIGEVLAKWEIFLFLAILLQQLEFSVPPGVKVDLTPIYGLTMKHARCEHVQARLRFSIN

Cytochrome P450 1A2 [16] = target: T1, Cytochrome P450 1A2; test: Time dependent inhibition of CYP1A2 in human liver microsomes using phenacetin as substrate preincubated for 30 mins followed by NADP addition; details: TDE = time-dependent effect
Rattus norvegicus [17] = test: as §3; type: ADME, organism-based; details: in vivo; outline: as §4
Oryctolagus cuniculus [18] = species: Oryctolagus cuniculus; test: Activation of troponin in rabbit primarily fast psoas muscle fibers assessed as increase in calcium level by skinned fiber assay; outline: as §2
Oryctolagus cuniculus [19] = species: Oryctolagus cuniculus; test: Activation of troponin C in rabbit primarily slow semi membranosus muscle fibers assessed as increase in calcium level by skinned fiber assay; outline: as §2
Bos taurus [20] = species: Bos taurus; test: Activation of troponin C in […] bovine cardiac muscle fibers assessed as increase in calcium stimulated activity by measuring compound concentration that produces 40% increase in myofibril ATPase activity at 25% of calcium concentration needed for maximal response by pyruvate kinase/lactate dehydrogenase-coupled based assay; outline: as §1
Bos taurus [21] = species: Bos taurus; test: Activation of troponin C in bovine masseter slow skeletal muscle fibers assessed as increase in calcium stimulated activity by measuring compound concentration that produces 40% increase in myofibril ATPase activity at 25% of calcium concentration needed for maximal response by pyruvate kinase/lactate dehydrogenase-coupled based assay; outline: as §1

CCC(CC)n1c(=O)[nH]c2ncc(C(F)(F)F)nc21
EC40 (Oryctolagus cuniculus [1]): 11.3 µM

C[C@H](c1ccccc1)n1c(=O)[nH]c2ncc(-c3ccco3)nc21
EC40 (Oryctolagus cuniculus [1]): > 49 µM

CC(=O)c1cnc2nc(O)n([C@@H](C)c3ccccc3)c2n1
EC40 (Oryctolagus cuniculus [1]): > 49 µM

CCC(CC)n1c(=O)[nH]c2ncc(C)nc21
EC40 (Oryctolagus cuniculus [1]): 2 µM | EC30 (Oryctolagus cuniculus [2]): 4.4 µM

COc1cnc2[nH]c(=O)n([C@@H](C)c3ccccc3)c2n1
EC40 (Oryctolagus cuniculus [1]): 8.9 µM

C#Cc1cnc2nc(O)n(C(CC)CC)c2n1 [TIRASEMTIV]
EC40 (Oryctolagus cuniculus [1]): 0.1 µM | EC30 (Oryctolagus cuniculus [2]): 0.3 µM | hepatic extraction ratio at 1.5 h [3]: 0.26 to 0.3 | hepatic extraction ratio at 1.5 h [4]: < 0.2 | Vd [5]: 0.8 to 2.6 L/kg | F (Rattus norvegicus [6]): 98% | Fu [7]: 6.9% | Fu [8]: 1.9% | Activity (Rattus norvegicus [9]): Dose-dependent effect | hepatic extraction ratio at 1.5 h [10]: < 0.21 | hepatic extraction ratio at 1.5 h [11]: 0.24 | Vdss (Canis familiaris): 1.7 L/kg | Vdss (Mus musculus): 1 L/kg | bioavailability [12]: 93% | bioavailability [13]: 43% | Papp [14]: > 50 ×10⁻⁶ cm/s | IC50 (Cytochrome P450 1A2 [15]): 20 µM | inhibition (INH) (Cytochrome P450 1A2 [16]): Tde

C[C@@H](c1ccccc1)n1c(=O)[nH]c2ncc(S(C)(=O)=O)nc21
EC40 (Oryctolagus cuniculus [1]): > 49 µM

C[C@@H](c1ccccc1)n1c(=O)[nH]c2ncc(C#N)nc21
EC40 (Oryctolagus cuniculus [1]): > 49 µM

CCC(CC)n1c(O)nc2ncc(OC)nc21
hepatic extraction ratio at 1.5 h [3]: > 0.7 | hepatic extraction ratio at 1.5 h [4]: < 0.2

O=c1[nH]c2ncc(Br)nc2n1C1CC1
EC40 (Oryctolagus cuniculus [1]): > 49 µM

CCC(CC)n1c(O)nc2ncc(C(F)(F)F)nc21
hepatic extraction ratio at 1.5 h [3]: 0.2 | hepatic extraction ratio at 1.5 h [4]: < 0.2

O=c1[nH]c2ncc(-c3ccco3)nc2n1Cc1ccccc1
EC40 (Oryctolagus cuniculus [1]): > 49 µM

CCC(CC)n1c(O)nc2ncc(Br)nc21
hepatic extraction ratio at 1.5 h [3]: 0.4 | hepatic extraction ratio at 1.5 h [4]: < 0.2 | Vdss (Rattus norvegicus [17]): 6.5 L/kg | F (Rattus norvegicus [6]): 62% | Fu [7]: 1.3% | Fu [8]: 0.5%

CCC(CC)n1c(=O)[nH]c2ncc(C#N)nc21
EC40 (Oryctolagus cuniculus [1]): 36.3 µM

CSc1cnc2[nH]c(=O)n([C@@H](C)c3ccccc3)c2n1
EC40 (Oryctolagus cuniculus [1]): 2.6 µM | EC30 (Oryctolagus cuniculus [2]): 3.8 µM

C[C@@H](c1ccccc1)n1c(=O)[nH]c2ncc(Br)nc21
EC40 (Oryctolagus cuniculus [1]): 1.6 µM | EC30 (Oryctolagus cuniculus [2]): 3 µM

CC[C@H](C)n1c(=O)[nH]c2ncc(Br)nc21
EC40 (Oryctolagus cuniculus [1]): 1 µM | EC30 (Oryctolagus cuniculus [2]): 5.1 µM

C#Cc1cnc2nc(OC)n(C(CC)CC)c2n1
EC40 (Oryctolagus cuniculus [1]): > 39.2 µM

C=Cc1cnc2[nH]c(=O)n(C(CC)CC)c2n1
EC40 (Oryctolagus cuniculus [1]): 1.1 µM | EC30 (Oryctolagus cuniculus [2]): 1.1 µM | hepatic extraction ratio at 1.5 h [3]: > 0.7 | hepatic extraction ratio at 1.5 h [4]: 0.5

CCC(CC)n1c(=O)[nH]c2ncc(Br)nc21
EC40 (Oryctolagus cuniculus [1]): 0.3 µM | EC30 (Oryctolagus cuniculus [2]): 0.4 µM

CCC(CC)n1c(=O)[nH]c2ncc(OC)nc21
EC40 (Oryctolagus cuniculus [1]): 2.2 µM

C[C@@H](c1ccccc1)n1c(=O)[nH]c2ncc(-c3ccco3)nc21
Activity (Oryctolagus cuniculus [18]): Active | Activity (Oryctolagus cuniculus [19]): inactive | EC40 (Oryctolagus cuniculus [1]): 7 µM | EC40 (Bos taurus [20]): > 49 µM | EC40 (Bos taurus [21]): > 39 µM | EC30 (Oryctolagus cuniculus [2]): 30.6 µM

CCC(CC)n1c(=O)[nH]c2nccnc21
EC40 (Oryctolagus cuniculus [1]): 14 µM

CC(C)(C)n1c(=O)[nH]c2ncc(Br)nc21
EC40 (Oryctolagus cuniculus [1]): 0.8 µM | EC30 (Oryctolagus cuniculus [2]): 4.6 µM

CCC(CC)n1c(O)nc2ncc(C)nc21
hepatic extraction ratio at 1.5 h [3]: 0.7 | hepatic extraction ratio at 1.5 h [4]: < 0.2

CCC(CC)n1c(=O)[nH]c2ncc(Cl)nc21
EC40 (Oryctolagus cuniculus [1]): 0.5 µM | EC30 (Oryctolagus cuniculus [2]): 0.6 µM | hepatic extraction ratio at 1.5 h [3]: 0.4 | hepatic extraction ratio at 1.5 h [4]: < 0.2 | Vdss (Rattus norvegicus [17]): 3.4 L/kg | F (Rattus norvegicus [6]): 100% | Fu [7]: 1.1% | Fu [8]: 0.8%

CC(C)(C)n1c(O)nc2ncc(Br)nc21
hepatic extraction ratio at 1.5 h [3]: 0.3 | hepatic extraction ratio at 1.5 h [4]: 0.2

CCc1cnc2[nH]c(=O)n([C@@H](C)c3ccccc3)c2n1
EC40 (Oryctolagus cuniculus [1]): 21.8 µM

C#Cc1cnc2oc(=O)n(C(CC)CC)c2n1
EC40 (Oryctolagus cuniculus [1]): > 39.2 µM

O=c1[nH]c2ncc(Br)nc2n1C1CCCCC1
EC40 (Oryctolagus cuniculus [1]): 10 µM

CC(C)n1c(=O)[nH]c2ncc(Br)nc21
EC40 (Oryctolagus cuniculus [1]): 6 µM | EC30 (Oryctolagus cuniculus [2]): 2.2 µM

C[C@@H](c1ccccc1)n1c(O)nc2ncc(Br)nc21
hepatic extraction ratio at 1.5 h [3]: 0.5 | hepatic extraction ratio at 1.5 h [4]: < 0.3

C[C@@H](c1ccccc1)n1c(=O)[nH]c2ncc(-c3ccccc3)nc21
EC40 (Oryctolagus cuniculus [1]): > 49 µM

CC[C@H](C)n1c(O)nc2ncc(Br)nc21
hepatic extraction ratio at 1.5 h [3]: 0.3 | hepatic extraction ratio at 1.5 h [4]: < 0.2

CC#Cc1cnc2[nH]c(=O)n(C(CC)CC)c2n1
EC40 (Oryctolagus cuniculus [1]): > 49 µM

CCC(CC)n1c(O)nc2ncc(C#N)nc21
hepatic extraction ratio at 1.5 h [3]: < 0.2 | hepatic extraction ratio at 1.5 h [4]: < 0.2

C=Cc1cnc2[nH]c(=O)n([C@@H](C)c3ccccc3)c2n1
EC40 (Oryctolagus cuniculus [1]): 3.5 µM | EC30 (Oryctolagus cuniculus [2]): 4.6 µM

Source: ChEMBL document CHEMBL4145557, “Discovery of Tirasemtiv, the First Direct Fast Skeletal Muscle Troponin Activator” (ACS Med Chem Lett, 2018)
